Tests used:
[1] = Inhibition of Trypanosoma brucei GSK3 using biotinylated GSP2 substrate by flashplate assay
Procedure, shortened: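 Radiometric Flashplate assay: 2.5 nM TbGSK3 short, 1 μM biotinylated GSP2, 1 μM ATP plus [γ-33P]-ATP. 10-point titration 30 μM to 0.3 nM final, 1% DMSO. IC50 averaged over two or more experiments; standard GW8510 used for reproducibility (MSR).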

[2] = target: Glycogen synthase kinase-3 (Homo sapiens, UniProt P49840+P49841); assay: Inhibition of human GSK3 using biotinylated GSP2 substrate by flashplate assay; assay type: protein assay
CDK2/Cyclin A2 = CDK2/Cyclin A2 (Homo sapiens, UniProt P24941); assay: Inhibition of human CDK2/cyclin A using Biotin-C6-PKTPKKAKKL substrate; assay type: protein-complex assay
[3] = Selectivity ratio, ratio of IC50 for human CDK2/cyclin A to IC50 for Trypanosoma brucei GSK3
[4] = test system: Trypanosoma brucei brucei; assay: Trypanocidal activity against bloodstream stage of Trypanosoma brucei brucei assessed as inhibition of proliferation after 72 hrs; assay type: functional, organism-based
Procedure, shortened: (§1)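 Resazurin viability assay: 2 × 10³ cells/well (MRC5 in MEM + 10% FBS; bloodstream-form T. b. brucei in appropriate medium), compounds 50 μM to 0.5 nM, 37 °C, 5% CO₂ for 69 h, then resazurin 50 μM final for further 4 h; fluorescence read. Concentration giving 50% growth inhibition over 72 h; average of two or more experiments.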

MRC5 = assay: Cytotoxicity against human MRC5 cells assessed as growth inhibition after 72 hrs; assay type: cell-based; details: MRC5, 72 h; procedure, shortened: as §1
[5] = target: Dual specificity mitogen-activated protein kinase kinase 1 (Homo sapiens) (UniProt Q02750); assay: Inhibition of MKK1 (unknown origin) assessed as residual enzyme activity at 10 uM
Sequence of Dual specificity mitogen-activated protein kinase kinase 1 (Homo sapiens) (Q02750 whole entry): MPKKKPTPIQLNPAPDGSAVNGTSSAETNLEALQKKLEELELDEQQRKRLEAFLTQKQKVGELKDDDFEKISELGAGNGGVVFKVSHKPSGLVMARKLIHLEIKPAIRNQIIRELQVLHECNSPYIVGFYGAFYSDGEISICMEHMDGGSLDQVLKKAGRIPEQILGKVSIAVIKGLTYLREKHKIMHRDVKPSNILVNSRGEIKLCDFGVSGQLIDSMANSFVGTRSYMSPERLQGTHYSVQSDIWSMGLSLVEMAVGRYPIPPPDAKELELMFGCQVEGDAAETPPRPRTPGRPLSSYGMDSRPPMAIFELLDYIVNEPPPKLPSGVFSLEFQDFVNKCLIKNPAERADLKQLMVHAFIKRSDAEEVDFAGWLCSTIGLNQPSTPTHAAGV

[6] = target: Mitogen-activated protein kinase 1 (Homo sapiens) (UniProt P28482); assay: Inhibition of ERK2 (unknown origin) assessed as residual enzyme activity at 10 uM
Sequence of Mitogen-activated protein kinase 1 (Homo sapiens) (P28482 whole entry): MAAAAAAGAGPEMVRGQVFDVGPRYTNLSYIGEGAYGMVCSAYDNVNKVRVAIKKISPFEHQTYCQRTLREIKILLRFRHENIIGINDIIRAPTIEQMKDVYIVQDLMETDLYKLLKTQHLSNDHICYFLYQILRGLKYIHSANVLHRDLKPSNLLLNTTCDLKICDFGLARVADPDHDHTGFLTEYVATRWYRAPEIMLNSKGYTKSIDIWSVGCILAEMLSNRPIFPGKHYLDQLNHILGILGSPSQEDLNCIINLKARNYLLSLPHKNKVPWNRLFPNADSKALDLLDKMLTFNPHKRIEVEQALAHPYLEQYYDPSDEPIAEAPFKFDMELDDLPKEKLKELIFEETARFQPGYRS

[7] = target: Mitogen-activated protein kinase 8 (Homo sapiens) (UniProt P45983); assay: Inhibition of JNK1 (unknown origin) assessed as residual enzyme activity at 10 uM
Sequence of Mitogen-activated protein kinase 8 (Homo sapiens) (P45983 whole entry): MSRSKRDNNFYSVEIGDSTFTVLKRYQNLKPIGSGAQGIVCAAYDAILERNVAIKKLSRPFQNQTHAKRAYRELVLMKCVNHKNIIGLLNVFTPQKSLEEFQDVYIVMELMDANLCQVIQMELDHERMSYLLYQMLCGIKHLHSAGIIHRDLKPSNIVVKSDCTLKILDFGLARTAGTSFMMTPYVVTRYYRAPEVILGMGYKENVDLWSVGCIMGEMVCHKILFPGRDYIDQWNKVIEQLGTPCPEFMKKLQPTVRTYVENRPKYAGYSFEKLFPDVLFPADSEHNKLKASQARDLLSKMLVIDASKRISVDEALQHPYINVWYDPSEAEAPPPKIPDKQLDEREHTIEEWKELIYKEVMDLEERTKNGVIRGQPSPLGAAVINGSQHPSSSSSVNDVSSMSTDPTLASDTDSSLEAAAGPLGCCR

[8] = target: Mitogen-activated protein kinase 9 (Homo sapiens) (UniProt P45984); assay: Inhibition of JNK2 (unknown origin) assessed as residual enzyme activity at 10 uM
Sequence of Mitogen-activated protein kinase 9 (Homo sapiens) (P45984 whole entry, looked up): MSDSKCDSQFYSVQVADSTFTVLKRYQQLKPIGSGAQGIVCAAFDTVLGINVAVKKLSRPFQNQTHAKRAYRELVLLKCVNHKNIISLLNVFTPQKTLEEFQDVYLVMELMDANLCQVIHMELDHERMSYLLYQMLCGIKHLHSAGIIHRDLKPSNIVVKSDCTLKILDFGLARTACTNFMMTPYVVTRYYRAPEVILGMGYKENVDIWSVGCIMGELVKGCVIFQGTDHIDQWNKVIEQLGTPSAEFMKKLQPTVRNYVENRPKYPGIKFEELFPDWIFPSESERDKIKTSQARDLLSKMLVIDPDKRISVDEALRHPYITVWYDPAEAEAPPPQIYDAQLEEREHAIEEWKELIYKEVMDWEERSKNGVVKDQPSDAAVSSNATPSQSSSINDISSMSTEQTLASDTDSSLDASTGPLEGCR

[9] = target: T1, Mitogen-activated protein kinase 15 (Homo sapiens) (UniProt Q8TD08); assay: Inhibition of ERK8 (unknown origin) assessed as residual enzyme activity at 10 uM
T1 sequence (whole entry): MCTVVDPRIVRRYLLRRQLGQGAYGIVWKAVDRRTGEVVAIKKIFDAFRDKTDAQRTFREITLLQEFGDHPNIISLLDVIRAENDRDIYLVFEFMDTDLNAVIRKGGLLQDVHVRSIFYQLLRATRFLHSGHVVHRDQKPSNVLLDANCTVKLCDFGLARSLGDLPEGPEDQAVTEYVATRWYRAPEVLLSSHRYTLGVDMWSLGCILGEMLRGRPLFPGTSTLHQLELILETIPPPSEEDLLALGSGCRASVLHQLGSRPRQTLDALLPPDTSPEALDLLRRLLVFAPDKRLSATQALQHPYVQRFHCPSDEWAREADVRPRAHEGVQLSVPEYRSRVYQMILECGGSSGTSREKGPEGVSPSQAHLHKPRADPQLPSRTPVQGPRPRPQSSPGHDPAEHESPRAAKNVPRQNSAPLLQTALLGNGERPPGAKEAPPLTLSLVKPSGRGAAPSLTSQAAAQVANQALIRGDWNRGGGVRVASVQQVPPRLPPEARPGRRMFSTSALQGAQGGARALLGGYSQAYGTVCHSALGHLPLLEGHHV

[10] = target: MAP kinase-activated protein kinase 2 (Homo sapiens) (UniProt P49137); assay: Inhibition of MAPKAP-K2 (unknown origin) assessed as residual enzyme activity at 10 uM
Sequence of MAP kinase-activated protein kinase 2 (Homo sapiens) (P49137 whole entry, looked up): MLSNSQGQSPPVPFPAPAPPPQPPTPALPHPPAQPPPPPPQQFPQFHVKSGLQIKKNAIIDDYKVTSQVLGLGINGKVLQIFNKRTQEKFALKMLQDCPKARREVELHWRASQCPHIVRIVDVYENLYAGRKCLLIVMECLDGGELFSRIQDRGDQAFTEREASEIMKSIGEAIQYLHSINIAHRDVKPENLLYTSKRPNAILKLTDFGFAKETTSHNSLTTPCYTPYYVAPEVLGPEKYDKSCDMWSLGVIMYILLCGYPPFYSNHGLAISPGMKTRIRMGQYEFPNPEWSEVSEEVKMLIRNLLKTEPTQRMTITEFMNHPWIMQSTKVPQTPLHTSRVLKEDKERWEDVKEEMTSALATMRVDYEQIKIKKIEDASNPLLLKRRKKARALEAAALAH

[11] = target: Glycogen synthase kinase-3 beta (Homo sapiens) (UniProt P49841); assay: Inhibition of GSK3b (unknown origin) assessed as residual enzyme activity at 10 uM
Sequence of Glycogen synthase kinase-3 beta (Homo sapiens) (P49841 whole entry, looked up): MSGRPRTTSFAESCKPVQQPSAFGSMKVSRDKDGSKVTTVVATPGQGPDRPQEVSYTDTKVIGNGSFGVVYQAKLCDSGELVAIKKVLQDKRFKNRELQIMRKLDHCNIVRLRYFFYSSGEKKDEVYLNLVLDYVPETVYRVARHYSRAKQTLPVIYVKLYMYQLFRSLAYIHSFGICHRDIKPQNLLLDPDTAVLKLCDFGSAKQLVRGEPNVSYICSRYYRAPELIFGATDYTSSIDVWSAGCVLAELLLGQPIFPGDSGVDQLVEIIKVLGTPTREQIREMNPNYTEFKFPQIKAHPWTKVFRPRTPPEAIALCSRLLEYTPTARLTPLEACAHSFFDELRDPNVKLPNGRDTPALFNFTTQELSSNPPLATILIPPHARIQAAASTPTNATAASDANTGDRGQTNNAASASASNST

[12] = target: Cyclin-dependent kinase 2 (Homo sapiens) (UniProt P24941); assay: Inhibition of CDK2 (unknown origin) assessed as residual enzyme activity at 10 uM
[13] = target: Maternal embryonic leucine zipper kinase (Homo sapiens) (UniProt Q14680); assay: Inhibition of MELK (unknown origin) assessed as residual enzyme activity at 10 uM
[14] = target: Dual specificity tyrosine-phosphorylation-regulated kinase 1A (Homo sapiens) (UniProt Q13627); assay: Inhibition of DYRK1A (unknown origin) assessed as residual enzyme activity at 10 uM
[15] = target: T2, Dual specificity tyrosine-phosphorylation-regulated kinase 2 (Homo sapiens) (UniProt Q92630); assay: Inhibition of DYRK2 (unknown origin) assessed as residual enzyme activity at 10 uM
T2 sequence (whole entry): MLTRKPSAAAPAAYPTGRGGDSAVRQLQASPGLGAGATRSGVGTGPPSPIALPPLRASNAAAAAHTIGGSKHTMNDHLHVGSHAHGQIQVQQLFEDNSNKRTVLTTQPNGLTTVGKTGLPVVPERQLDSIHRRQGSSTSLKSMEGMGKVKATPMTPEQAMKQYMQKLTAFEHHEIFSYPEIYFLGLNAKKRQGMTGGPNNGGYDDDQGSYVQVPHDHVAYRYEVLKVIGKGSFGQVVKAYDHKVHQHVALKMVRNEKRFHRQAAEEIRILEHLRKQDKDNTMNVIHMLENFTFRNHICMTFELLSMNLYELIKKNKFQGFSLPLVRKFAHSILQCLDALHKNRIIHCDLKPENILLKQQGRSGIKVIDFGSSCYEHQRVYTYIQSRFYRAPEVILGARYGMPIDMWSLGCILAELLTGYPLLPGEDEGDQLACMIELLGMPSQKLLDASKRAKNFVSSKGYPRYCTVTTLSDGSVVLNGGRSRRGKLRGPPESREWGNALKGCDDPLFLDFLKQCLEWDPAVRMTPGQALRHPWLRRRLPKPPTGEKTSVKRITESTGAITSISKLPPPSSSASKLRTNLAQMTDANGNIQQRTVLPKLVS

[16] = target: T3, Dual specificity tyrosine-phosphorylation-regulated kinase 3 (Homo sapiens) (UniProt O43781); assay: Inhibition of DYRK3 (unknown origin) assessed as residual enzyme activity at 10 uM
T3 sequence (whole entry): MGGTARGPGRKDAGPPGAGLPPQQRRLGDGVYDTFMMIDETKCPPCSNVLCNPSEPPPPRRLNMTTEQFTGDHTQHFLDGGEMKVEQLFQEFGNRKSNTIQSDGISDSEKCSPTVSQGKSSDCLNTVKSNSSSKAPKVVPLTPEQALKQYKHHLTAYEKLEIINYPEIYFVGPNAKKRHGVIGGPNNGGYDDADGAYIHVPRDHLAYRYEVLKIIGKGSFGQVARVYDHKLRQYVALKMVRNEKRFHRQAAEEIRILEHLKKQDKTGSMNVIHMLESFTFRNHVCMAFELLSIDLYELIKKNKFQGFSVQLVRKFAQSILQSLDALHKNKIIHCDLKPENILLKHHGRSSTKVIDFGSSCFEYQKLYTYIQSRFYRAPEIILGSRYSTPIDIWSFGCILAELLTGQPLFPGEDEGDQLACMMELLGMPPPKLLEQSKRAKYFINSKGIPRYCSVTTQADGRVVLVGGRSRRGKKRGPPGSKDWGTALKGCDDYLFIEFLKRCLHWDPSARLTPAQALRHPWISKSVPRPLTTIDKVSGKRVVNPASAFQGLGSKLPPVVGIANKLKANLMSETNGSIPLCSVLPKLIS

[17] = target: Serine/threonine-protein kinase pim-1 (Homo sapiens) (UniProt P11309); assay: Inhibition of PIM1 (unknown origin) assessed as residual enzyme activity at 10 uM
Sequence of Serine/threonine-protein kinase pim-1 (Homo sapiens) (P11309 whole entry, looked up): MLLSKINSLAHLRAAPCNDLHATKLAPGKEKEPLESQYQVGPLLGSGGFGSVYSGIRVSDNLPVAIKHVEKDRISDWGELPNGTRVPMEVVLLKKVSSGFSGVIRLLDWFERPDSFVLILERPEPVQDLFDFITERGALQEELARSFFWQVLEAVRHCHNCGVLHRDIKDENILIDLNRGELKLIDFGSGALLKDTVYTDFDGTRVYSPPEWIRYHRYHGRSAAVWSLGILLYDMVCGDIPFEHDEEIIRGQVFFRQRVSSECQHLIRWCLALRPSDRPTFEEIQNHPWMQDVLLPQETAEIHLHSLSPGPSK

[18] = target: Serine/threonine-protein kinase pim-3 (Homo sapiens) (UniProt Q86V86); assay: Inhibition of PIM3 (unknown origin) assessed as residual enzyme activity at 10 uM
[19] = target: Homeodomain-interacting protein kinase 2 (Homo sapiens) (UniProt Q9H2X6); assay: Inhibition of HIPK2 (unknown origin) assessed as residual enzyme activity at 10 uM
[20] = target: Insulin-like growth factor 1 receptor (Homo sapiens) (UniProt P08069); assay: Inhibition of IGF-1R (unknown origin) assessed as residual enzyme activity at 10 uM
Sequence of Insulin-like growth factor 1 receptor (Homo sapiens) (P08069 31-736 limits assumed): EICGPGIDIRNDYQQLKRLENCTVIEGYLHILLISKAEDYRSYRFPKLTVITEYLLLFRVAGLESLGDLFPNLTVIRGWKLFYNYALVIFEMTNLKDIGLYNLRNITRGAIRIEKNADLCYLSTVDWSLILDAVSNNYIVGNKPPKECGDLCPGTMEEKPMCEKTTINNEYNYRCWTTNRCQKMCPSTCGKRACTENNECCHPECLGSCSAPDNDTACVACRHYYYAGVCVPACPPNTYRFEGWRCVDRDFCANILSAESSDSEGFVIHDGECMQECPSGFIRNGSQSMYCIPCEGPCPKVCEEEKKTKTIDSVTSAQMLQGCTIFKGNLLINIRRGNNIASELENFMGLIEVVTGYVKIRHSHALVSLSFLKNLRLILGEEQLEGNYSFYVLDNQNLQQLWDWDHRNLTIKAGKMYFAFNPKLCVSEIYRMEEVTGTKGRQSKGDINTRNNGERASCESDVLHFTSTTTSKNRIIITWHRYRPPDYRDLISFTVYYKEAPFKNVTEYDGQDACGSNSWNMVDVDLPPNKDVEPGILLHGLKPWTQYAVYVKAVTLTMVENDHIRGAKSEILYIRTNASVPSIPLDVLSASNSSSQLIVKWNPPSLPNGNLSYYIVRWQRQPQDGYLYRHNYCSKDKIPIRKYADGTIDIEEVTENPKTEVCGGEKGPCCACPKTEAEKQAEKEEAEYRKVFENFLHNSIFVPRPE
Sequence of Insulin-like growth factor 1 receptor (Homo sapiens) (P08069 741-1367 limits assumed): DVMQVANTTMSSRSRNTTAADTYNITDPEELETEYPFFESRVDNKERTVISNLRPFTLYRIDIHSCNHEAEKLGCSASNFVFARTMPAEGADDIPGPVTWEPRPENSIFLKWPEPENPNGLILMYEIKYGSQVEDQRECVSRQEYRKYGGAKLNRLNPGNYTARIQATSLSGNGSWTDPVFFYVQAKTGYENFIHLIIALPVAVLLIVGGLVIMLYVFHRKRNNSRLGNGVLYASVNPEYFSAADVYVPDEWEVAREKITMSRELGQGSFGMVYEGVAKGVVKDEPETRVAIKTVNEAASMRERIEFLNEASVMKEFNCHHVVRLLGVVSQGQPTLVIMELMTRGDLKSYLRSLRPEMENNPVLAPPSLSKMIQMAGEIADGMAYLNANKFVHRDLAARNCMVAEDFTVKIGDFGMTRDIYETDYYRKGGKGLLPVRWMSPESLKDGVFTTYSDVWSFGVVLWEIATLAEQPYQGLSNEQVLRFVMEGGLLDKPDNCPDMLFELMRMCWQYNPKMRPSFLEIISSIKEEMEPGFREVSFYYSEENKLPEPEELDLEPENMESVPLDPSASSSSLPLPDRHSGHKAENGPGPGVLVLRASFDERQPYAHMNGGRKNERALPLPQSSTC

[21] = Selectivity ratio, ratio of IC50 for human GSK3 to IC50 Trypanosoma brucei GSK3
[22] = target: Misshapen-like kinase 1 (Homo sapiens) (UniProt Q8N4C8); assay: Inhibition of MINK1 (unknown origin) assessed as residual enzyme activity at 10 uM

IC50 [2]	IC50 (CDK2/Cyclin A2)	Ratio IC50 [3]	Ratio IC50 [21]	Structure (SMILES)	IC50 [1]	EC50 [4]	EC50 (MRC5)	Activity [5]	Activity [6]	Activity [7]	Activity [8]	Activity [9]	Activity [10]	Activity [11]	Activity [12]	Activity [13]	Activity [14]	Activity [15]	Activity [16]	Activity [17]	also measured
< 5 nM	38 nM			CO[C@H]1CC[C@H](NC(=O)c2n[nH]cc2NC(=O)c2ccccc2)CC1	24 nM	1300 nM	800 nM	54%	18%	31%	51%	14%	92%	33%	1%	32%	6%	3%	24%	46%	Activity [18]: 19%; Activity [19]: 14%; Activity [20]: 96%
8 nM	380 nM	0.55	0.0012	CO[C@H]1CC[C@H](NC(=O)c2n[nH]cc2NC(=O)C2CCOCC2)CC1	690 nM	32000 nM	> 50000 nM														
70 nM	4300 nM	720	12	COc1cccc(OC)c1C(=O)Nc1c[nH]nc1C(=O)Nc1ccccc1	6 nM	11500 nM	> 50000 nM														
660 nM	> 10000 nM	> 31	2.1	COc1cccc(OC)c1C(=O)Nc1c[nH]nc1C(=O)NCCN1CCCC1	320 nM	> 50000 nM	> 50000 nM														
870 nM	> 10000 nM	> 71	6.2	COc1cccc(OC)c1C(=O)Nc1c[nH]nc1C(=O)NCc1ncccc1C	140 nM	> 50000 nM	> 50000 nM														
210 nM	850 nM	1.7	0.42	COc1ccccc1CC(=O)Nc1c[nH]nc1C(=O)N[C@H]1CC[C@H](OC)CC1	500 nM	22000 nM	40000 nM														
20 nM	2000 nM	2000	20	COc1cccc(OC)c1C(=O)Nc1c[nH]nc1C(=O)NC1CCCCCC1	1 nM	4500 nM	42000 nM														
300 nM	> 10000 nM	> 290	8.8	COCCNC(=O)c1n[nH]cc1NC(=O)c1c(OC)cccc1OC	34 nM	43000 nM	> 50000 nM														
4500 nM	> 10000 nM	> 19	8.7	COC(=O)c1n[nH]cc1NC(=O)c1c(OC)cccc1OC	520 nM	> 50000 nM	> 50000 nM														

Structure (SMILES)	IC50 [2]	IC50 (CDK2/Cyclin A2)	Ratio IC50 [3]	Ratio IC50 [21]	IC50 [1]	EC50 [4]	EC50 (MRC5)	Activity [5]	Activity [6]	Activity [7]	Activity [8]	Activity [9]	Activity [10]	Activity [11]	Activity [12]	Activity [13]	Activity [14]	Activity [15]	Activity [16]	Activity [17]	also measured
CO[C@H]1CC[C@H](NC(=O)c2n[nH]cc2NC(=O)c2ccc(-c3ccccc3)o2)CC1	< 5 nM	10 nM	1.4		7 nM	300 nM	100 nM	17%	2%	8%	15%	7%	90%	0%	1%	13%	1%	1%	2%	13%	Activity [18]: 1%; Activity [19]: 4%; Activity [20]: 15%
COc1cccc(OC)c1C(=O)Nc1c[nH]nc1C(=O)NCc1ccccc1	330 nM	> 10000 nM	> 10000	330	1 nM	5900 nM	50000 nM	76%	92%	71%	63%	47%	13%	10%	38%	96%	79%	28%	80%	92%	Activity [18]: 96%; Activity [19]: 93%; Activity [20]: 79%; Activity [22]: 18%
COc1cccc(OC)c1C(=O)Nc1c[nH]nc1C(=O)N[C@H]1CC[C@H](OC)CC1	< 5 nM	190 nM	95	< 2.5	2 nM	500 nM	31000 nM	83%	51%	77%	82%	27%	33%	0%	9%	100%	84%	63%	100%	100%	Activity [18]: 94%; Activity [19]: 100%; Activity [20]: 100%
